According to ChEMBL document CHEMBL4184143 (J Med Chem, 2017):
The source made the active and inactive calls. The calls are words filed in the database; no cut-off is given here.

Key:
[1] = AUC (0 to t) in Sprague-Dawley rat at 5 mg/kg, iv by LC/MS method; type: ADME, organism-based; conditions: in vivo
Outline: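 Sprague Dawley rats were dosed iv at 5 mg/kg or orally at 25 mg/kg, with compound dissolved in 20% (v/v) PCP/70% (v/v) PBS vehicle. Blood was drawn by catheter at 0, 5, 15, 30 min and 1, 2, 4, 6, 8, 24 h and spun to plasma, which was stored at −80 °C. Plasma drug was quantified by a validated LC–MS/MS method, and parameters were derived noncompartmentally.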

[2] = target: Bromodomain-containing protein 9 (Homo sapiens, UniProt Q9H8M2); test: Binding affinity to human partial length BRD9 (R130 to V259 residues) expressed in bacterial expression system by BROMOscan assay
MV4-11 [3] = test: Inhibition of BET bromodomain in human MV4-11 cells assessed as downregulation of c-myc level after 1 hr by Western blot method; type: cell-based
Outline: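 MV4;11 cells were treated with a range of compound concentrations for 1 h and lysed in RIPA buffer with protease inhibitors. Lysates were run on 4–20% SDS-PAGE, transferred to PVDF and probed for c-Myc with a specific antibody.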

[4] = target: SWI/SNF-related matrix-associated actin-dependent regulator of chromatin subfamily A member 4 (Homo sapiens, UniProt P51532); test: Binding affinity to human partial length SMARCA4 (A1448 to S1575 residues) expressed in bacterial expression system by BROMOscan assay
[5] = target: T1, Bromodomain-containing protein 2 (Homo sapiens, UniProt P25440); test: Binding affinity to human partial length BRD2 bromodomain 2 isoform 1 (349 to 460 residues) expressed in bacterial expression system by BROMOscan assay
Mus musculus [6] = test: Volume of distribution at steady state in SCID mouse at 5 mg/kg, iv by LC/MS method; type: ADME, organism-based; conditions: in vivo
[7] = target: Transcription initiation factor TFIID subunit 1 (Homo sapiens, UniProt P21675); test: Binding affinity to human partial length TAF1 bromodomain 2 (D1521 to D1656 residues) expressed in bacterial expression system by BROMOscan assay
Mus musculus [8] = test: Half life in SCID mouse at 5 mg/kg, iv by LC/MS method; type: ADME, organism-based; conditions: in vivo
[9] = target: Bromodomain-containing protein 1 (Homo sapiens, UniProt O95696); test: Binding affinity to human partial length BRD1 (E556 to A688 residues) expressed in bacterial expression system by BROMOscan assay
[10] = target: Bromodomain-containing protein 4 (Homo sapiens, UniProt O60885); test: Binding affinity to human partial length BRD4 bromodomain 1/2 long isoform (N44 to E460 residues) expressed in bacterial expression system by BROMOscan assay
[11] = target: Nucleosome-remodeling factor subunit BPTF (Homo sapiens, UniProt Q12830); test: Binding affinity to human partial length FALZ (S2791 to H2911 residues) expressed in bacterial expression system by BROMOscan assay
Mus musculus [12] = test: Clearance in SCID mouse at 5 mg/kg, iv by LC/MS method; type: ADME, organism-based; conditions: in vivo
HCC1937 = test: Cytotoxicity against human HCC1937 cells assessed as cell growth inhibition after 4 days by WST-8 assay; type: functional, cell-based; conditions: HCC1937, 96 h
Outline: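 Breast cancer cells were seeded at 3,000 cells/well, treated with serially diluted compound in medium and cultured for 4 days. Growth was read by WST-8 (10% v/v final, 1–3 h) at 450 nm. Readings were normalized to DMSO-treated cells, and IC50 was obtained by nonlinear regression.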

MV4-11 [13] = test: Inhibition of BET bromodomain in human MV4-11 cells assessed as upregulation of p21 protein level after 24 hrs by Western blot method; type: cell-based
Outline: (§1)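 MV4;11 cells were exposed to compound for 24 h and lysed in RIPA buffer with protease inhibitors. Lysates were separated on 4–20% SDS-PAGE, blotted to PVDF and probed for PARP, cleaved PARP and p21, with β-actin as loading control.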

[14] = target: Bromodomain adjacent to zinc finger domain protein 2B (Homo sapiens, UniProt Q9UIF8); test: Binding affinity to human partial length BAZ2B (S2054 to S2168 residues) expressed in bacterial expression system by BROMOscan assay
[15] = target: T1, Bromodomain-containing protein 2; test: Binding affinity to human partial length BRD2 bromodomain 1/2 isoform 1 (K71 to D455 residues) by BROMOscan assay
[16] = target: Bromodomain-containing protein 7 (Homo sapiens, UniProt Q9NPI1); test: Binding affinity to human partial length BRD7 (L125 to R254 residues) expressed in […] expression system by BROMOscan assay
MV4-11 [17] = test: Antitumor activity against human MV4-11 cells xenografted in SCID mouse assessed as tumor growth inhibition at 50 mg/kg, po qd measured 2 to 3 times weekly during treatment and once weekly post dose; type: functional; conditions: MV4-11, po, read-out: TGI
Outline: (§2)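 At ~100 mm3, mice were randomized to treatment or vehicle control. Tumors were measured by electronic calipers. Animals were checked daily for signs of toxicity and weighed 2–3 times weekly on treatment, then at least weekly afterwards.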

Protein polybromo-1 = Protein polybromo-1 (Homo sapiens, UniProt Q86U86); test: Binding affinity to human partial length PBRM1 bromodomain 2 (S178 to E291 residues) expressed in bacterial expression system by BROMOscan assay
CREB-binding protein = CREB-binding protein (Homo sapiens, UniProt Q92793); test: Binding affinity to human partial length CREBBP (R1081 to G1197 residues) expressed in bacterial expression system by BROMOscan assay
[18] = AUC (0 to t) in SCID mouse at 5 mg/kg, iv by LC/MS method; type: ADME, organism-based; conditions: in vivo
Outline: (§3)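 Mouse plasma samples were stored at −80 °C. Drug levels were quantified by a validated LC–MS/MS method, and pharmacokinetic parameters were calculated by noncompartmental analysis.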

Mus musculus [19] = test: Toxicity in SCID mouse implanted with human MV-411 cells assessed as weight loss at 50 mg/kg, po qd measured 2 to 3 times weekly during treatment and weekly post dose; type: organism-based; conditions: in vivo; outline: as §2
MV4-11 [20] = test: Induction of apoptosis in human MV4-11 cells assessed as upregulation of cleaved PARP protein level after 24 hrs by Western blot method; type: functional, cell-based; outline: as §1
Mus musculus [21] = test: Toxicity in SCID mouse implanted with human MDA-MB-231 cells at 40 mg/kg, po qd measured 2 to 3 times weekly during treatment and weekly post dose; type: organism-based; conditions: in vivo; outline: as §2
MDA-MB-231 = test: Antitumor activity against human MDA-MB-231 cells xenografted in SCID mouse assessed as tumor growth inhibition at 40 mg/kg, po qd measured 2 to 3 times weekly during treatment and weekly post dose; type: functional, organism-based; outline: as §2
[22] = Half life in human liver microsomes at 1 uM by LC/MS method; type: ADME, microsome
[23] = target: Bromodomain testis-specific protein (Homo sapiens, UniProt Q58F21); test: Binding affinity to human partial length BRDT bromodomain 1/2 isoform b (K250 to E382 residues) expressed in bacterial expression system by BROMOscan assay
[24] = AUC (0 to t) in SCID mouse at 25 mg/kg, po by LC/MS method; type: ADME, organism-based; conditions: in vivo; outline: as §3
[25] = Oral bioavailability in SCID mouse at 25 mg/kg by LC/MS method; type: ADME, organism-based; conditions: in vivo

T1 sequence (P25440 whole entry, the tested form may be a part, canonical isoform): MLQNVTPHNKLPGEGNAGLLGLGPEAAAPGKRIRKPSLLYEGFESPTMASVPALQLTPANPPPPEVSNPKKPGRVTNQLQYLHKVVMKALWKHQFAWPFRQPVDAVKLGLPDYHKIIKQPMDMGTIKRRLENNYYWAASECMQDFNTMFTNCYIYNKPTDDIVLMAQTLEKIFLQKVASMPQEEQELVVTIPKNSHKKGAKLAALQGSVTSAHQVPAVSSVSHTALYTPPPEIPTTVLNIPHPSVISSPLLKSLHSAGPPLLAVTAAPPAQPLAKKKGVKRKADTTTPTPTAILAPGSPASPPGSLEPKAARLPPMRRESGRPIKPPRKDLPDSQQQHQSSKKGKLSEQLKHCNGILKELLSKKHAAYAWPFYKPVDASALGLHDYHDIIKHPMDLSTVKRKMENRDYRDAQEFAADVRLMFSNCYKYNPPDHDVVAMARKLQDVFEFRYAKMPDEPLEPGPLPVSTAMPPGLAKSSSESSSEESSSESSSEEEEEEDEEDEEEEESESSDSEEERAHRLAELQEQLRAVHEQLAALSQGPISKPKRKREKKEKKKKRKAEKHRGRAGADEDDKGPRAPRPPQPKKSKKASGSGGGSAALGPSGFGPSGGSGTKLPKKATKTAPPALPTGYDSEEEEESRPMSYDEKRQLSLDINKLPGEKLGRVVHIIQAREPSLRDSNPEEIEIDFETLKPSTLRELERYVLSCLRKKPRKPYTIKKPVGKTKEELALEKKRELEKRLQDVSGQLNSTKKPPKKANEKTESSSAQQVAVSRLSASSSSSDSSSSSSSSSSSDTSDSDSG
Bromodomain-containing protein 9, sequence (Q9H8M2 whole entry, the tested form may be a part): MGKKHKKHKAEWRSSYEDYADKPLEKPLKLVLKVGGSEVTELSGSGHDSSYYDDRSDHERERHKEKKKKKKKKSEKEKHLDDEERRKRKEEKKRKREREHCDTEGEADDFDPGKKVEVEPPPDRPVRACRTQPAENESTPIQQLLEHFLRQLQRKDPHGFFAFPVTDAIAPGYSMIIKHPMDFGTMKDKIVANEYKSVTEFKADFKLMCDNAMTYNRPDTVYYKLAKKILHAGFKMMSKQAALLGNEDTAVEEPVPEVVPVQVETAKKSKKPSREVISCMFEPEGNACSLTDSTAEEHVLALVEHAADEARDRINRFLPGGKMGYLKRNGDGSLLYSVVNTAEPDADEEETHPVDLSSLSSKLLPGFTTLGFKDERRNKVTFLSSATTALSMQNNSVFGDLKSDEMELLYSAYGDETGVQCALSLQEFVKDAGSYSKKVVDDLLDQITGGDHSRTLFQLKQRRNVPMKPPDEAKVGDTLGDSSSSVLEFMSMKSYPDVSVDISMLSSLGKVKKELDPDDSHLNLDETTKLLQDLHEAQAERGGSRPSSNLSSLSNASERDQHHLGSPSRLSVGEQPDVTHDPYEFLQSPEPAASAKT
Transcription initiation factor TFIID subunit 1, sequence (P21675 whole entry, the tested form may be a part): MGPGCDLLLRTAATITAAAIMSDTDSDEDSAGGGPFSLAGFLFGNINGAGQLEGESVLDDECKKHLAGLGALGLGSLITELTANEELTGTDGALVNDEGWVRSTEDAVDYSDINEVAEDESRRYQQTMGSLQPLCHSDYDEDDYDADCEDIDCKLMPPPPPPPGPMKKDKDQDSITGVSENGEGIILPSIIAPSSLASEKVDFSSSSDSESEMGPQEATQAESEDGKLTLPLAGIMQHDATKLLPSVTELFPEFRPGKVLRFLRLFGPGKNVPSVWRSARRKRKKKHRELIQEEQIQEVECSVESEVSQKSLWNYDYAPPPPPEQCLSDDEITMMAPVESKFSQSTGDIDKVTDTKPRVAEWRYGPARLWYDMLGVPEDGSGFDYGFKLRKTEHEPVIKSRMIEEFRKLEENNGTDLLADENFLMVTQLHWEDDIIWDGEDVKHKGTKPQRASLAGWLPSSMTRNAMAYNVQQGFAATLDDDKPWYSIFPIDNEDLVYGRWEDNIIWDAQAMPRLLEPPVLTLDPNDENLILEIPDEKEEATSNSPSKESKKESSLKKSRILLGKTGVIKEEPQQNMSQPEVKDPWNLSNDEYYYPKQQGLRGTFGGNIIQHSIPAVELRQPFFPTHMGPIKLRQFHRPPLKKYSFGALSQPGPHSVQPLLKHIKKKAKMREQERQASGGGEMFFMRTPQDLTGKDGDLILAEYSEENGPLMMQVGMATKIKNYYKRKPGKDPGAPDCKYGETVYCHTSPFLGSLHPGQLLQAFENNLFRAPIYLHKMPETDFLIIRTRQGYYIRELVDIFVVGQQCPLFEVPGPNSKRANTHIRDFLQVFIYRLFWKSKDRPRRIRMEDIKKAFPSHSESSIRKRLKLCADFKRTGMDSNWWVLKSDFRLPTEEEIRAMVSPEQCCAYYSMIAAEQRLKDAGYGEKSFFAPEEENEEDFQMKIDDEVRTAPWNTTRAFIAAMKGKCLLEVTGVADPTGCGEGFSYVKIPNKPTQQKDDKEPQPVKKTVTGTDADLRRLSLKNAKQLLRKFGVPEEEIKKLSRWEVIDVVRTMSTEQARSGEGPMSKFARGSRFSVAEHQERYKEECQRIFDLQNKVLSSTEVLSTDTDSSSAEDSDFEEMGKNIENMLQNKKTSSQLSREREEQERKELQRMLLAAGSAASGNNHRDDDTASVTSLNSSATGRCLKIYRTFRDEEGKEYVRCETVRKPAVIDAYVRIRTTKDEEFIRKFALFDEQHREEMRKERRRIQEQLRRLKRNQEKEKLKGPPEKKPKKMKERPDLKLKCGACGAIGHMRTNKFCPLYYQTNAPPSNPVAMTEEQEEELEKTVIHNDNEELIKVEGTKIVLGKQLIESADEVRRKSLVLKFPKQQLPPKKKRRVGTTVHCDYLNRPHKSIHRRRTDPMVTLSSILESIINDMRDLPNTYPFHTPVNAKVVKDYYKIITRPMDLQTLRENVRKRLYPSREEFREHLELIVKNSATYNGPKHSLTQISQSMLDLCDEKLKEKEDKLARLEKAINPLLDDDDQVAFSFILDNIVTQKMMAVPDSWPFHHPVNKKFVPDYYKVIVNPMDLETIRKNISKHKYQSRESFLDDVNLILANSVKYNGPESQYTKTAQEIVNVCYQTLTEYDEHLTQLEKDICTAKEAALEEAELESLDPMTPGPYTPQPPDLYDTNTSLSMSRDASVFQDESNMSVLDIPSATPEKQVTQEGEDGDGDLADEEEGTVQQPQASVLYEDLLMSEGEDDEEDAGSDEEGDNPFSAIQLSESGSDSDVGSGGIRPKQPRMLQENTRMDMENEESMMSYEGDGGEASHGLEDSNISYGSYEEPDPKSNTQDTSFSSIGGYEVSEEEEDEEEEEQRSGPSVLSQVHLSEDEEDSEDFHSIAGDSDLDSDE
SWI/SNF-related matrix-associated actin-dependent regulator of chromatin subfamily A member 4, sequence (P51532 whole entry, the tested form may be a part, canonical isoform): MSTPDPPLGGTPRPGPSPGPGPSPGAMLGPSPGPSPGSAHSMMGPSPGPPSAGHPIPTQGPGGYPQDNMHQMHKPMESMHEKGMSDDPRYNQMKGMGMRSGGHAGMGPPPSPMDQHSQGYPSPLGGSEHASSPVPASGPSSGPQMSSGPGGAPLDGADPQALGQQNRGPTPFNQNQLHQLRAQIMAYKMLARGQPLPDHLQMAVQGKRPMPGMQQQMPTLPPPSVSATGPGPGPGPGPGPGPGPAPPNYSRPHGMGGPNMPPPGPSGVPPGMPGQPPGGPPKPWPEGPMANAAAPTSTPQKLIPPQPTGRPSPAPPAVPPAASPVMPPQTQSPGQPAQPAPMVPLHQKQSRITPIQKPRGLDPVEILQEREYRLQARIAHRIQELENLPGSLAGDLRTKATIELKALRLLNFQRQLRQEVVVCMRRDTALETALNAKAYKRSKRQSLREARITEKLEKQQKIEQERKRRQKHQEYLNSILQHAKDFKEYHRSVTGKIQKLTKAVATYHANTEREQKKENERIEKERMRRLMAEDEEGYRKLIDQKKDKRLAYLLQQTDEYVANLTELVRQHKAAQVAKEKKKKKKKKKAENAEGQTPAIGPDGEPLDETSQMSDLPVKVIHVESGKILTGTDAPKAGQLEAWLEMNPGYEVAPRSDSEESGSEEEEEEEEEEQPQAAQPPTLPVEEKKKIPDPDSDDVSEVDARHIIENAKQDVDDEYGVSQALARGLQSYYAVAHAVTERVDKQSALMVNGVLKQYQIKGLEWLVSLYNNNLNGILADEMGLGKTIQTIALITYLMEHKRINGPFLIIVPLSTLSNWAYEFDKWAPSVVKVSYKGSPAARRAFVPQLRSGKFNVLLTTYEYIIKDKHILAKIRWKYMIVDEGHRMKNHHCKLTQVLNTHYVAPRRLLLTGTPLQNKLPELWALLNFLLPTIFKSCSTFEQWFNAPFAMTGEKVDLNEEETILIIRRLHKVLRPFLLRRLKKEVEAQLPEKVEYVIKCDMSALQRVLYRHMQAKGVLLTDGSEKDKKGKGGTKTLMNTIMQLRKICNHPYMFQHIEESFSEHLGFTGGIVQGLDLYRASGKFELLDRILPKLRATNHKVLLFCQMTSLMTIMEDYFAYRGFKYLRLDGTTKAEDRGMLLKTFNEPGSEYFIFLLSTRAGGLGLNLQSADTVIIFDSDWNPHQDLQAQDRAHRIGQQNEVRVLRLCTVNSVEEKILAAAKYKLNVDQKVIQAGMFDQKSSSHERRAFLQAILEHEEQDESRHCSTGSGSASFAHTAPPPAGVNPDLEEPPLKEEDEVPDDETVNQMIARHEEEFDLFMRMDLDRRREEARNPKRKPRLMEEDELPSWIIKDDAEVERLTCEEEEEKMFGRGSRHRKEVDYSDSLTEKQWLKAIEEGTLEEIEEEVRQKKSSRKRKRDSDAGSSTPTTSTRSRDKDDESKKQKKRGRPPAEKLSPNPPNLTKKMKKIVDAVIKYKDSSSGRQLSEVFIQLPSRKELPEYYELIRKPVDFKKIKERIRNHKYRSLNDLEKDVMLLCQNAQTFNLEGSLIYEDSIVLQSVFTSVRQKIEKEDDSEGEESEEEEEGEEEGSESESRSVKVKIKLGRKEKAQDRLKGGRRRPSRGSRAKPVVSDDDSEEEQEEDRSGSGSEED

COc1cc2c(cc1-c1c(C)noc1C)[nH]c1nc(C)nc(-c3ccnc4ccccc34)c12
AUC(0-t) [1]: 6340 ng·h/mL | Kd [2]: > 4000 nM | inhibition (MV4-11 [3]): Dose-dependent effect | Kd [4]: > 4000 nM | Kd [5]: 0.9 nM | Vdss (Mus musculus [6]): 2.75 L/kg | Kd [7]: > 4000 nM | t1/2 (Mus musculus [8]): 30 min | Kd [9]: > 4000 nM | Kd [10]: 1.8 nM | Kd [11]: > 4000 nM | CL (Mus musculus [12]): 22.7 mL/min/kg | IC50 (HCC1937): > 2000 nM | inhibition (MV4-11 [13]): Dose-dependent effect | Kd [14]: > 4000 nM | Kd [15]: 1.1 nM | Kd [16]: > 4000 nM | inhibition in vivo at 50 mg/kg (MV4-11 [17]): > 80% | Kd (Protein polybromo-1): > 4000 nM | Kd (CREB-binding protein): 520 nM | AUC(0-t) [18]: 3690 ng·h/mL | Activity (Mus musculus [19]): Non-Toxic | Activity (MV4-11 [20]): Dose-dependent effect | Activity (Mus musculus [21]): Non-Toxic | TGI (MDA-MB-231): Active | t1/2 [22]: > 60 min | Kd [23]: 9.7 nM | AUC(0-t) [24]: 9140 ng·h/mL | bioavailability [25]: 50%
